DENV2 CPE rescue: inhibitors of DENV2 cytopathic effect. DENV2-infected cells, cytopathic effect rescue, plate reader. hit rate 1.7% among 350,000. CPE inhibition, % at 9.99 µM. AID 651640; in the data active means CPE inhibition above about 20%, passing the limit was not always enough; inconclusive means no clear call, values can overlap the other calls; tested in BHK-21 cells;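 further: 0% = median of neutral control wells and 100% = median of positive control wells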
E-selectin induc: E-selectin induction on HUVECs. HUVEC E-selectin immunofluorescence imaging; normalized: neutral wells 0, TNF-alpha wells 100. activation, % at 7.58 µM. hit rate 0.37% among 260,000. AID 686992;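 active means mean E-selectin-positive cell signal at least 10% of the positive control, reached in at least 60% of replicates, without over 20% cell loss; inconclusive means no rule given, readout overlaps actives, possibly toxicity-flagged; inactive means the rest, including those meeting only one limit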
Target sequence (P16581 whole entry, looked up): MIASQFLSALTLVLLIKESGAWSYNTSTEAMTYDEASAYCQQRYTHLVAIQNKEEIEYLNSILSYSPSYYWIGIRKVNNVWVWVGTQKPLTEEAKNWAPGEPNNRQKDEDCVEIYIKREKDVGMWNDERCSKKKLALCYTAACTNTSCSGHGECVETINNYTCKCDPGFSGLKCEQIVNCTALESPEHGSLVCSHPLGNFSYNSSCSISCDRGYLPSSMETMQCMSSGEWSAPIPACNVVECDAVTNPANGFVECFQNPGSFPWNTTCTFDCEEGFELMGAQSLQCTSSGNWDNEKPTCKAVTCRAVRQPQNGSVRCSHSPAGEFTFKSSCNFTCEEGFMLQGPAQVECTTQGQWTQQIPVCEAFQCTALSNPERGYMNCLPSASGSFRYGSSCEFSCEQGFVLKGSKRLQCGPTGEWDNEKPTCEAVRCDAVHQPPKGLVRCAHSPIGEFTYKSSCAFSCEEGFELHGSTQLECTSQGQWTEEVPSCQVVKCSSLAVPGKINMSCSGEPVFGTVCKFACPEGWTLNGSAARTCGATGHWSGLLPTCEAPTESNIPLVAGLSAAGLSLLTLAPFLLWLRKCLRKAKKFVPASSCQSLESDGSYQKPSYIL
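Assay system: HUVEC primary endothelial cells. Input: 3,000 HUVEC seeded per well. Doses: one compound dose added by pin transfer. Read-out basis: % PE-positive cells. Benchmarks: TNF-alpha high, DMSO low. Detection: immunofluorescence imaging. Buffer or medium: EGM-2, gelatin.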
SIRT5 inh: blocks human SIRT5 desuccinylation of peptide. Purified SirT5, succinyl-peptide AMC, trypsin-coupled fluorescence. inhibition, % at 15 µM. hit rate 1.1% among 330,000. AID 652115; in the data active means inhibition above about 15%; inconclusive means no clear call, values can overlap the other calls
* hit, by the source's call; ? = inconclusive; / = no result shown; ! = repeats disagree. An excerpt weighted towards active compounds, which were near 2.9% of everything screened.

SMILES	DENV2 CPE rescue	E-selectin induc	SIRT5 inh
CCO[C@H]1OC(C(=O)NCc2nc3ccccc3[nH]2)=C[C@@H](c2ccc(C(F)(F)F)cc2)[C@@H]1CCCO	1	0	-1
O=C(C[C@@H]1CC[C@H]2[C@@H](COC[C@@H](O)CN2S(=O)(=O)c2ccc(Cl)cc2)O1)NCCN1CCCC1	23*	0	0
CCCCCNC(=O)C(c1cc2ccccc2o1)n1c(=O)c(-c2ccccc2)nc2ccccc21 (configuration not stated)	-15	0	19*
O=C(N/N=C/c1c[nH]c2c1ccc1ccccc12)c1ccc([N+](=O)[O-])cc1	-4	/	-2
CC(=O)/C(=C/c1ccccc1)C(=O)Nc1ccccc1C	-12	/	0
CCC(=O)N1CCC2(CC1)CN(S(C)(=O)=O)[C@H](CO)c1c2c2ccc(OC)cc2n1C	-1	0	/
C[C@H]1CN([C@@H](C)CO)C(=O)Cc2cc(NS(C)(=O)=O)ccc2O[C@H]1CN(C)Cc1ccncc1	-5	-3	-2
COc1ccc(CCC(C)NCc2cc(OC)cc(OC)c2)cc1 (configuration not stated)	-2	0	-4
COc1cc(OC)cc(C(=O)N[C@H](C(=O)OCC(=O)Nc2ccc(OC)c(OC)c2)C(C)C)c1	2	/	-3
C[C@@H]1CN([C@@H](C)CO)C(=O)c2cc(-c3cccc(F)c3)cnc2O[C@@H]1CN(C)Cc1ccncc1	3	/	21*
C[C@@H]1CN([C@@H](C)CO)S(=O)(=O)c2ccc(-c3ccc(F)cc3)cc2O[C@@H]1CN(C)C(=O)C1CCC1	/	1	/
Cc1ccc(NC(=O)CCC(=O)c2cccs2)cc1F	1	0	101*
C[C@H](CO)N1C[C@H](C)[C@@H](CN(C)Cc2ccc(Oc3ccccc3)cc2)Oc2c(NS(=O)(=O)c3ccc(F)cc3)cccc2C1=O	39*	/	-6
O=C(Cn1ccc([N+](=O)[O-])n1)NCC1CCCO1 (configuration not stated)	27*	0	1
COCC(=O)N1C[C@@H](C)[C@@H](OC)CN(C)C(=O)c2cc(NC(=O)c3cc(C)on3)ccc2OC[C@@H]1C	-2	0	-5
Cc1ccc(-c2ccc3c(c2)O[C@H](CN(C)Cc2cccnc2)[C@H](C)CN([C@H](C)CO)S3(=O)=O)cc1	4	0	18*
O=S(=O)(c1ccc(N=C2NN=C(c3cc(F)ccc3F)CS2)cc1)N1CCOCC1	2	/	27*
COc1ccc(S(=O)(=O)N(C)C[C@@H]2OCCCC[C@H](C)Oc3ccc(NS(=O)(=O)c4ccc(C)cc4)cc3C(=O)N([C@@H](C)CO)C[C@H]2C)cc1	4	0	4
O=[N+]([O-])c1cccc(COc2ccccc2CN2CCOCC2)c1	6	?	0
N#Cc1ccc(CN2CCN(C(=O)CC(NC(=O)c3ccccc3)c3ccccc3)CC2)cc1 (configuration not stated)	63*	0	2
CCc1cccc(OCCn2ccnc2)c1	/	1	/
C=CC[C@H](CC(=O)NCCO)C(=O)N[C@@H](C)COC(=O)[C@H](CC=C)CC(=O)OC(C)(C)C	-2	-2	0
Cc1ccc(S(=O)(=O)N(C)C[C@H]2Oc3ccc(NC(=O)Nc4ccc(C(F)(F)F)cc4)cc3CC(=O)N([C@H](C)CO)C[C@H]2C)cc1	2	1	11
CNC[C@H]1OCc2ccccc2-c2c(n(C)c3ccccc23)C(=O)N([C@H](C)CO)C[C@H]1C	-2	0	0
CCCNC(=O)N1C[C@@H](O)COC[C@@H]2O[C@H](CC(=O)NCc3ccncn3)CC[C@H]21	10	0	-1
SMILES	DENV2 CPE rescue	E-selectin induc	SIRT5 inh
O=C(CSc1nnnn1-c1cccnc1)Nc1ccc(F)cc1F	8	0	-5
COCCNc1nc(NCCOc2ccccc2Cl)c2sccc2n1	-2	0	-1
CC(C)CC(COCc1ccc(Cl)cc1)N1CCN(C(=O)c2ccc(Cl)cc2Cl)CCC1=O (configuration not stated)	100*	1	/
CC(C)C#Cc1cnc2c(c1)C(=O)N([C@@H](C)CO)C[C@H](C)[C@@H](CN(C)C(=O)c1ccccc1)O2	3	0	1
C=CCC[C@@H](Cc1ccc(F)cc1)C(=O)OC[C@@H](C)NC(=O)[C@@H](CC=C)CC(=O)N[C@H](CO)Cc1ccccc1	8	0	8
CNCC(C)COc1ccccc1OCc1ccccc1 (configuration not stated)	64*	/	0

Screening data (PubChem)
